In brackets after ≈: the same amount, converted by molar mass.
Key:
Staphylococcus aureus = test: Antibacterial activity against Staphylococcus aureus ATCC 6538 after 24 hrs by broth dilution assay; type: functional
MCF7 [1] = test: Cytotoxicity against human MCF7 cells at lag phase of growth after 48 hrs by MTT assay; type: functional, cell-based
Outline: (§1)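 Monolayers grown in DMEM with 5% fetal calf serum and penicillin-streptomycin at 37 °C, 5% CO2. 2×10^4 cells/well in lag or log phase were exposed for 48 h to a concentration series of compounds predissolved in DMSO. MTT formazan was dissolved in DMSO and read at 550 nm. IC50 taken from the curve; three independent experiments.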

Candida albicans = test: Antibacterial activity against Candida albicans CECT 1039 after 24 hrs by broth dilution assay
HEp-2 [2] = test: Cytotoxicity against human Hep2 cells at exponential phase of growth after 48 hrs by MTT assay; type: functional, cell-based; outline: as §1
Bacillus cereus = test: Antibacterial activity against Bacillus cereus ATCC 21772 after 24 hrs by broth dilution assay; type: functional
Bacillus subtilis = test: Antibacterial activity against Bacillus subtilis ATCC 6051 after 24 hrs by broth dilution assay; type: functional
MCF7 [3] = test: Cytotoxicity against human […] cells at exponential phase of growth after 48 hrs by MTT assay; type: functional, cell-based; outline: as §1
Pseudomonas aeruginosa = test: Antibacterial activity against Pseudomonas aeruginosa AK958 after 24 hrs by broth dilution assay; type: functional; conditions: AK958, 24 h
Outline: (§2)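 Microdilution in nutrient broth at 37 °C, about (1-5) × 10^5 cfu/mL inoculum, compounds in DMSO (≤1% v/v, matched DMSO controls), in triplicate. Growth followed by OD550. Wells without visible growth after 24 h on a rotary shaker were subcultured in duplicate onto nutrient agar and colonies counted after overnight incubation. MIC is the lowest concentration inhibiting growth at 24 h.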

HeLa [4] = test: Cytotoxicity against human HeLa cells at lag phase of growth after 48 hrs by MTT assay; type: functional, cell-based; outline: as §1
Enterococcus faecalis = test: Antibacterial activity against Enterococcus faecalis ATCC 29212 after 24 hrs by broth dilution assay; type: functional; conditions: ATCC 29212, 24 h
Outline: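 Microdilution in brain heart infusion broth, shaken at 37 °C, about (1-5) × 10^5 cfu/mL start, DMSO ≤1% v/v with matched controls, in triplicate. OD550 read. Clear wells at 24 h were subcultured in duplicate onto brain heart infusion agar and counted after overnight incubation. MIC is the lowest concentration giving growth inhibition.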

Salmonella = test: Antibacterial activity against Salmonella CECT 4569 after 24 hrs by broth dilution assay; type: functional; conditions: CECT 4569, 24 h; outline: as §2
Vero [5] = test: Cytotoxicity against african green monkey Vero cells at lag phase of growth after 48 hrs by MTT assay; type: cell-based, Chlorocebus sabaeus; outline: as §1
[6] = tested on: Staphylococcus epidermidis; test: Antibacterial activity against Staphylococcus epidermidis ATCC 14990 after 24 hrs by broth dilution assay; type: functional; outline: as §2
A549 [7] = test: Cytotoxicity against human A549 cells at exponential phase of growth after 48 hrs by MTT assay; type: functional, cell-based; outline: as §1
HeLa [8] = test: Cytotoxicity against human HeLa cells at exponential phase of growth after 48 hrs by MTT assay; type: functional, cell-based; outline: as §1
Proteus mirabilis = test: Antibacterial activity against Proteus mirabilis CECT 170 after 24 hrs by broth dilution assay; type: functional; conditions: CECT 170, 24 h; outline: as §2
Escherichia coli = test: Antibacterial activity against Escherichia coli ATCC 9637 after 24 hrs by broth dilution assay; type: functional; conditions: ATCC 9637, 24 h; outline: as §2
[9] = tested on: Mycolicibacterium smegmatis; test: Antibacterial activity against Mycobacterium smegmatis ATCC 19420 after 48 hrs by broth dilution assay; type: functional; conditions: ATCC 19420, 48 h
Outline: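 Brain heart infusion broth with 0.06% Tween 80, 37 °C on a rotary shaker, inoculum about (1-5) × 10^5 cfu/mL, DMSO ≤1% v/v with matched controls, in triplicate. OD550 monitored.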

Vero [10] = test: Cytotoxicity against african green monkey Vero cells at exponential phase of growth after 48 hrs by MTT assay; type: cell-based, Chlorocebus sabaeus; outline: as §1
A549 [11] = test: Cytotoxicity against human A549 cells at lag phase of growth after 48 hrs by MTT assay; type: functional, cell-based; outline: as §1
HEp-2 [12] = test: Cytotoxicity against human Hep2 cells at lag phase of growth after 48 hrs by MTT assay; type: functional, cell-based; outline: as §1
[13] = Homo sapiens, MCF7, 48 h, read-out: IC50
[14] = Homo sapiens, HEp-2, 48 h, read-out: IC50
[15] = Homo sapiens, HeLa, 48 h, read-out: IC50
[16] = Chlorocebus sabaeus, Vero, 48 h, read-out: IC50
[17] = Homo sapiens, A549, 48 h, read-out: IC50

SMILES	MIC (Staphylococcus aureus) [µg/mL]	IC50 (MCF7 [1]; [13]) [µM]	MIC (Candida albicans) [µg/mL]	IC50 (HEp-2 [2]; [14]) [µM]	MI50 (Bacillus cereus) [µg/mL]	MIC (Bacillus subtilis) [µg/mL]	IC50 (MCF7 [3]; [13]) [µM]	MIC (Pseudomonas aeruginosa) [µg/mL]	IC50 (HeLa [4]; [15]) [µM]	MIC (Enterococcus faecalis) [µg/mL]	MIC (Salmonella) [µg/mL]	IC50 (Vero [5]; [16]) [µM]	MIC [6] [µg/mL]	IC50 (A549 [7]; [17]) [µM]	IC50 (HeLa [8]; [15]) [µM]	MIC (Proteus mirabilis) [µg/mL]	MIC (Escherichia coli) [µg/mL]	MIC [9] [µg/mL]	IC50 (Vero [10]; [16]) [µM]	IC50 (HEp-2 [12]; [14]) [µM]	also measured
COC(=O)C1=C2C=C(C(C)C)COC2(O)[C@H]2OC(=O)[C@@]13CCCC(C)(C)[C@H]23 (some centres undefined)	>40	> 60	>40	> 60	>40	>40	42.6	> 40	> 60	> 40	> 40	> 60	>40	39.4	> 60	> 40	> 40	> 40	> 60	> 60	IC50 (A549 [11]; [17]): > 60 µM
C[C@H]1COc2c1cc1c(c2O)[C@@]23CCCC(C)(C)[C@@H]2C[C@@H]1OC3=O	>40	> 60	>40	> 60	>40	>40	> 60	> 40	56.1	> 40	> 40	> 60	>40	51.5	37.8	> 40	> 40	> 40	> 60	> 60	IC50 (A549 [11]; [17]): > 60 µM
C[C@H]1COC2=C1C(=O)C1=C(C2=O)[C@@]23CCCC(C)(C)[C@@H]2C[C@@H]1OC3=O	>40	33	>40	39.8	>40	>40	18.4	> 40	50.3	> 40	> 40	> 58.4	>40	40.4	17.5	> 40	> 40	> 40	> 58.4	> 58.4	IC50 (A549 [11]; [17]): > 58.4 µM
Cc1coc2c1C(=O)C1=C(C2=O)[C@@]23CCCC(C)(C)[C@@H]2C[C@@H]1OC3=O	>40	> 58.8	>40		>40	>40	> 58.8	> 40	> 58.8	> 40	> 40	> 58.8	>40	> 58.8	> 58.8	> 40	> 40	> 40	> 58.8		IC50 (A549 [11]; [17]): 48.8 µM
CC(C)C1=CC2=C(C(=O)C1=O)[C@@]13CCCC(C)(C)[C@@H]1C[C@@H]2OC3=O	>40		>40	> 60	>40	>40		> 40	> 60	> 40	> 40		>40		40.2	> 40	> 40	> 40		> 60	
CC(=O)OC[C@H](C)C1=C(OC(C)=O)C(O)C2=C(C1=O)[C@@H]1C[C@H]3C(C)(C)CCC[C@]23C(=O)O1 (some centres undefined)	>40	> 45	>40	> 45	>40	>40	> 45	> 40	33.8	> 40	> 40	> 45	>40		40.5	> 40	> 40	> 40	> 45	> 45	
COc1c2c(c(O)c3c1[C@@H](C)CO3)[C@@]13CCCC(C)(C)[C@@H]1C[C@@H]2OC3=O	>40		>40		>40	>40		> 40		> 40	> 40		>40			> 40	> 40	> 40			IC50 (MCF7 [1]; mcf7): Not Active; IC50 (HEp-2 [2]; hep-2): Not Active; IC50 (MCF7 [3]; mcf7): Not Active; IC50 (HeLa [4]; hela): Not Active; IC50 (Vero [5]; vero): Not Active; IC50 (A549 [7]; a549): Not Active; IC50 (HeLa [8]; hela): Not Active; IC50 (Vero [10]; vero): Not Active; IC50 (HEp-2 [12]; hep-2): Not Active
COc1c(C(C)C)cc2c(c1OC)[C@@]13CCCC(C)(C)[C@@H]1[C@H](OC3=O)[C@@H]2OCc1ccccc1	>40		>40		>40	>40		> 40		> 40	> 40		>40			> 40	> 40	> 40			IC50 (MCF7 [1]; mcf7): Not Active; IC50 (HEp-2 [2]; hep-2): Not Active; IC50 (MCF7 [3]; mcf7): Not Active; IC50 (HeLa [4]; hela): Not Active; IC50 (Vero [5]; vero): Not Active; IC50 (A549 [7]; a549): Not Active; IC50 (HeLa [8]; hela): Not Active; IC50 (Vero [10]; vero): Not Active; IC50 (A549 [11]; a549): Not Active; IC50 (HEp-2 [12]; hep-2): Not Active
COC(=O)C1=C(/C=C(\C(=O)OC)C(C)C)[C@@H]2C[C@H]3C(C)(C)CCC[C@]13C(=O)O2	>40		>40		>40	>40		> 40		> 40	> 40		>40			> 40	> 40	> 40			IC50 (MCF7 [1]; mcf7): Not Active; IC50 (HEp-2 [2]; hep-2): Not Active; IC50 (MCF7 [3]; mcf7): Not Active; IC50 (HeLa [4]; hela): Not Active; IC50 (Vero [5]; vero): Not Active; IC50 (A549 [7]; a549): Not Active; IC50 (HeLa [8]; hela): Not Active; IC50 (Vero [10]; vero): Not Active; IC50 (HEp-2 [12]; hep-2): Not Active
CC(C)c1cc2c(c(O)c1O)[C@@]1(C(=O)O)CCCC(C)(C)[C@@H]1C[C@H]2Sc1ccccc1				18.9					4.8			6.1			11.1				21.1	15.2	
CO/N=C(\C(=O)N[C@@H]1C(=O)N2C(C(=O)O)=C(COC(C)=O)CS[C@H]12)c1csc(N)n1 [CEFOTAXIME]								> 40		> 40	> 40					> 40	> 40	> 40			MIC (Staphylococcus aureus; Staphylococcus aureus, ATCC 6538, 24 h, read-out: MIC): 1.25 µg/mL (≈ 2.74 µM); MIC (Bacillus cereus; Bacillus cereus, ATCC 21772, 24 h): 10 µg/mL (≈ 22 µM); MIC (Bacillus subtilis; Bacillus subtilis, ATCC 6051, 24 h, read-out: MIC): 8 µg/mL (≈ 17.6 µM); MIC ([6]; Staphylococcus epidermidis, ATCC 14990, 24 h, read-out: MIC): 2.5 µg/mL (≈ 5.49 µM)
CC(C)C1=CC2=C(C(=O)C1=O)[C@@]13CCCC(C)(C)[C@@H]1[C@@H](O)[C@@H]2OC3=O [ISOROSMAQUINONE]				39.2					25			> 60			30.8				> 60	39.5	
Sc1ncnc2nc[nH]c12 [MERCAPTOPURINE ANHYDROUS]		1.4		318			5.8		2.9			67.5		49.3	4.1				119	431	IC50 (A549 [11]; [17]): 47 µM

— ChEMBL document CHEMBL1154249, “Semisynthesis and biological evaluation of abietane-type diterpenes. Revision of the structure of rosmaquinone” (J Nat Prod, 2009)
